# The source made the active and inactive calls. No cut-off for these calls is given here.
# Experiments:
# PC-3 [1] = assay: Antiproliferative activity against human PC3 cells expressing PCDNA after 72 hrs by MTT assay; format: functional, cell-based; conditions: PC-3, 72 h
# Procedure, shortened: (§1)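 Cells (PC3 and its PCDNA- and SKP2-transfected lines, DU145) grown in RPMI 1640 with 10% FBS; G418 added for transfected lines. Exponential cells seeded 1 × 10⁴/well, 24 h at 37 °C, then fresh medium with compounds at several concentrations for 72 h. MTT 1–3 h at 37 °C, dissolved in 4% HCl/96% isopropanol, absorbance 570 nm. Triplicate per concentration; IC50 from dose–response curves.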
# PC-3 [2] = assay: Antiproliferative activity against human PC3 cells expressing SKP2 after 72 hrs by MTT assay; format: functional, cell-based; conditions: PC-3, 72 h; procedure, shortened: as §1
# [3] = biological target: T1, Prostaglandin G/H synthase 2 (Ovis aries) (UniProt P79208); assay: Inhibition of ovine COX-2 assessed as using arachidonic acid as substrate at 10 uM preincubated for 5 mins prior to substrate addition measured after 2 hrs by enzyme immunoassay relative to control; conditions: in the assay text read “after 2 mins” for “after 2 hrs”
# T1 sequence (whole entry): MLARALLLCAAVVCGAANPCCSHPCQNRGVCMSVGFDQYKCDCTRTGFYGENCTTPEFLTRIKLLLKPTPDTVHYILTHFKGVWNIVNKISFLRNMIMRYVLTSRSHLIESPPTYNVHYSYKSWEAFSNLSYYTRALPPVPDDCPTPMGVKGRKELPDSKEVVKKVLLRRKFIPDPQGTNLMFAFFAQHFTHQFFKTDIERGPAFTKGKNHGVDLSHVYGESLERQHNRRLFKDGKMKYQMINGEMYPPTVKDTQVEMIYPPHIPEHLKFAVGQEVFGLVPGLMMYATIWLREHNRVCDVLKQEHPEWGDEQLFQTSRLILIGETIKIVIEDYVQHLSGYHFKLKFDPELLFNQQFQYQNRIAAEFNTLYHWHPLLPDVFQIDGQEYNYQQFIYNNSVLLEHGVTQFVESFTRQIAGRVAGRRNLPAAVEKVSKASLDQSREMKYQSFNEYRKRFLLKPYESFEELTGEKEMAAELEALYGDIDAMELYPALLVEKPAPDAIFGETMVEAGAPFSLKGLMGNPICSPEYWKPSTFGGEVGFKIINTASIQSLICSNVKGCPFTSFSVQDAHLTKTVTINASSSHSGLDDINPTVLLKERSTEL
# Procedure, shortened: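 Ovine COX-1 or COX-2 with heme in 0.1 M Tris-HCl pH 8.0, 5 mM EDTA, 2 mM phenol; compound (0.001–100 µM final, DMSO stocks) preincubated 5 min at 37 °C, then arachidonic acid added, stopped with 1 M HCl after 2 min. PGF2α (SnCl2 reduction) quantified by competitive EIA at 412 nm; % inhibition vs controls; mean of two determinations.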
# PC-3 [4] = assay: Antiproliferative activity against human PC3 cells after 72 hrs by MTT assay; format: functional, cell-based; conditions: PC-3, 72 h; procedure, shortened: as §1
# DU-145 = assay: Antiproliferative activity against human DU145 cells after 72 hrs by MTT assay; format: functional, cell-based; conditions: DU-145, 72 h; procedure, shortened: as §1
# [5] = biological target: T2, Prostaglandin G/H synthase 1 (Ovis aries) (UniProt P05979); assay: Inhibition of ovine COX-1 assessed as using arachidonic acid as substrate at 10 uM preincubated for 5 mins prior to substrate addition […] by enzyme immunoassay relative to control
# T2 sequence (whole entry): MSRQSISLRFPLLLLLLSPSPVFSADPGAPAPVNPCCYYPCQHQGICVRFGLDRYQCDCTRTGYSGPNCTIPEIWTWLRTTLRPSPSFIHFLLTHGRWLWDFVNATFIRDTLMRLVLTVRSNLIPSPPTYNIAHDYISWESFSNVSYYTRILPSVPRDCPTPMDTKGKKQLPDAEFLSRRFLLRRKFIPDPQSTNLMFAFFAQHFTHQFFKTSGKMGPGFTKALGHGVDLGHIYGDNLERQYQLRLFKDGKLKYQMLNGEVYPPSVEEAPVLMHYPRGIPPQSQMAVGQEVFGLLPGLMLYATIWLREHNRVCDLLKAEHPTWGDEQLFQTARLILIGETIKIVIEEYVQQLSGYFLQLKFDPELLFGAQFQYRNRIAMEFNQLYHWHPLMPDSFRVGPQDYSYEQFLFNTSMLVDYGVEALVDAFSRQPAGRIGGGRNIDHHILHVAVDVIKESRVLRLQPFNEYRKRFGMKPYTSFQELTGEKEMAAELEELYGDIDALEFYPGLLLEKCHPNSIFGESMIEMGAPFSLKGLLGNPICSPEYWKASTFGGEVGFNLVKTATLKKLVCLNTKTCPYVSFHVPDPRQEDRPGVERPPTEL
Compound,IC50 (PC-3 [1]) [µM],IC50 (PC-3 [2]) [µM],inhibition [3],IC50 (PC-3 [4]) [µM],IC50 (DU-145) [µM],inhibition [5]
CS(=O)(=O)c1ccc(C2=C(c3ccc(F)cc3)C(=O)O/C2=C\c2ccccc2)cc1,> 50,> 50,,,,
CS(=O)(=O)c1ccc(C2=C(c3ccc(F)cc3)C(=O)O/C2=C\c2ccc(O)cc2)cc1,25.9,25.7,19.5%,> 50,> 50,
CS(=O)(=O)c1ccc(C2=C(c3ccccc3)C(=O)O/C2=C\c2cccc([N+](=O)[O-])c2)cc1,> 90,> 100,inactive,,,inactive
CS(=O)(=O)c1ccc(C2=C(c3ccccc3Cl)C(=O)O/C2=C\c2ccc(F)cc2)cc1,> 50,> 50,,,,
CS(=O)(=O)c1ccc(C2=C(c3ccc(F)cc3)C(=O)O/C2=C\c2ccco2)cc1,> 50,> 50,,,,
CC(C)=CCC/C(C)=C\C=C1/OC(=O)C(c2ccccc2)=C1c1ccc(S(C)(=O)=O)cc1,> 50,> 50,,,,
CS(=O)(=O)c1ccc(C2=C(c3ccccc3)C(=O)OC2)cc1 [ROFECOXIB],> 50,> 50,,200,200,
CN(C)c1ccc(/C=C2\OC(=O)C(c3ccccc3)=C2c2ccc(S(C)(=O)=O)cc2)cc1,> 50,> 50,,,,
CS(=O)(=O)c1ccc(C2=C(c3ccccc3)C(=O)O/C2=C\c2ccc(O)cc2)cc1,25.9,> 50,14.4%,> 50,> 50,
CS(=O)(=O)c1ccc(C2=C(c3ccccc3Cl)C(=O)O/C2=C\c2ccc3c(c2)OCO3)cc1,> 50,> 50,,,,
CS(=O)(=O)c1ccc(C2=C(c3ccccc3)C(=O)O/C2=C\c2ccc(Cl)cc2)cc1,> 50,> 50,inactive,,,14.6%
CS(=O)(=O)c1ccc(C2=C(c3ccccc3Cl)C(=O)O/C2=C\c2ccccc2Cl)cc1,> 50,> 50,,,,
CS(=O)(=O)c1ccc(C2=C(c3ccccc3)C(=O)O/C2=C\c2cccc3ccccc23)cc1,> 50,> 50,,,,
COc1cc(/C=C2\OC(=O)C(c3ccccc3)=C2c2ccc(S(C)(=O)=O)cc2)ccc1O,> 125,25.5,36.6%,> 50,> 50,
CS(=O)(=O)c1ccc(C2=C(c3ccccc3Cl)C(=O)O/C2=C\c2ccco2)cc1,> 50,> 50,,,,
CS(=O)(=O)c1ccc(C2=C(c3ccccc3)C(=O)O/C2=C\c2ccco2)cc1,> 100,> 100,inactive,,,inactive
CS(=O)(=O)c1ccc(C2=C(c3ccc(F)cc3)C(=O)O/C2=C\c2ccc(Cl)cc2)cc1,> 50,> 50,inactive,,,
CS(=O)(=O)c1ccc(C2=C(c3ccc(F)cc3)C(=O)O/C2=C\c2ccccc2Cl)cc1,> 50,> 50,,,,

Compound,IC50 (PC-3 [1]) [µM],IC50 (PC-3 [2]) [µM],inhibition [3],IC50 (PC-3 [4]) [µM],IC50 (DU-145) [µM],inhibition [5]
CS(=O)(=O)c1ccc(C2=C(c3ccccc3)C(=O)O/C2=C\c2ccc(Br)cc2)cc1,25.2,> 50,inactive,> 50,> 50,
CS(=O)(=O)c1ccc(C2=C(c3ccc(F)cc3)C(=O)O/C2=C\c2cccc3ccccc23)cc1,20,25.4,inactive,> 50,> 50,
CC(C)=C1OC(=O)C(c2ccccc2)=C1c1ccc(S(C)(=O)=O)cc1,> 50,> 50,,,,
CS(=O)(=O)c1ccc(C2=C(c3ccccc3Cl)C(=O)OC2)cc1,> 50,> 50,7.97%,,,inactive
COc1ccc(/C=C2\OC(=O)C(c3ccc(F)cc3)=C2c2ccc(S(C)(=O)=O)cc2)cc1,> 50,> 50,inactive,,,10.2%
CS(=O)(=O)c1ccc(C2=C(c3ccccc3)C(=O)O/C2=C\c2ccccc2)cc1,> 90,> 90,,,,
COc1cc(/C=C2\OC(=O)C(c3ccccc3Cl)=C2c2ccc(S(C)(=O)=O)cc2)ccc1O,> 50,25.1,14.9%,> 50,> 50,
COc1cc(/C=C2\OC(=O)C(c3ccccc3)=C2c2ccc(S(C)(=O)=O)cc2)cc(OC)c1OC,> 90,> 100,,,,
COC1(C)OC(=O)C(c2ccccc2)=C1c1ccc(S(C)(=O)=O)cc1 (configuration not stated),37.1,20.3,,> 50,> 50,
O=c1[nH]cc(F)c(=O)[nH]1 [FLUOROURACIL],31.4,,,,,
CS(=O)(=O)c1ccc(C2=C(c3ccc(F)cc3)C(=O)O/C2=C\c2ccc(Br)cc2)cc1,> 50,> 50,,,,
CS(=O)(=O)c1ccc(C2=C(c3ccc(F)cc3)C(=O)O/C2=C\c2ccc(F)cc2)cc1,> 50,> 50,,,,
CS(=O)(=O)c1ccc(C2=C(c3ccc(F)cc3)C(=O)O/C2=C\c2ccc3c(c2)OCO3)cc1,> 50,> 50,,,,
CS(=O)(=O)c1ccc(C2=C(c3ccccc3Cl)C(=O)O/C2=C\c2ccc(Br)cc2)cc1,> 50,> 50,,,,
CC(C)=C1OC(=O)C(c2ccc(F)cc2)=C1c1ccc(S(C)(=O)=O)cc1,> 50,> 50,,,,
CS(=O)(=O)c1ccc(C2=C(c3ccccc3Cl)C(=O)O/C2=C\c2cccc3ccccc23)cc1,> 50,> 50,,,,
COc1cc(/C=C2\OC(=O)C(c3ccccc3Cl)=C2c2ccc(S(C)(=O)=O)cc2)cc(OC)c1OC,> 50,> 50,,,,
CN(C)c1ccc(/C=C2\OC(=O)C(c3ccccc3Cl)=C2c2ccc(S(C)(=O)=O)cc2)cc1,> 50,30.1,4.49%,> 50,> 50,
